An excerpt weighted towards active compounds, which were near 3.6% of everything screened.
Phagocytosis inh: inhibitors of macrophage phagocytosis, primary screen, imaging, J774A.1 cells, IgG beads | J774A.1 macrophage IgG-bead phagocytosis | inhibition, % at 5 µM | 110,000 compounds, 0.07% hits;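 active = inhibition above the mean of the plate negative controls plus 5 SD, cut at about 13% in these data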;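 note: phagocytic index as fraction of beads internalized from green versus red external bead signal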
Yeast growth inh: growth inhibitors of yeast BB579 in restrictive medium, primary screen, yeast lifespan-shortening project, S. cerevisiae; OD615, 48 h; inhibition, % at 10 µM; 140,000 compounds, 0.51% hits; AID 804, 2007;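 active = inhibition above a set limit, 3 SD over the mean compound inhibition, cut at about 44% in these data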
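Material: Saccharomyces cerevisiae DeaD strain BB579, replicative lifespan model yeast; buffer or medium: CSMM-D restrictive synthetic medium containing dextrose (glucose); compound: 10 µM single dose, DMSO 0.25%; timing: 48 h compound exposure at 30 °C after 4 h preincubation; signal: turbidity as optical density at 615 nm; benchmarks: positive control amphotericin B 10 µg/mL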
Measles CPE: compounds protecting cells from measles virus cytopathic effect, primary screen, measles RdRp inhibitor project, single point, MLSMR library, absorbance; Measles virus-infected cells, CPE protection; 140,000 compounds, 1.5% hits; protection (pct of control), % at 4 µM; AID 841, 2007; in the data active = protection mostly above about 24%, no sharp cut-off; inactive = mostly below about 26%
RAM inhibit: inhibitors of the yeast RAM network, primary screen, dse1pr::URA3 reporter, 5-FOA selection | S. cerevisiae dse1pr::URA3 reporter, 5-FOA growth OD615, 2 d; analog-sensitive cbk1-as2 kinase mutant strain | inhibition, % at 50 µM | 190,000 compounds, 1.8% hits;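 active = inhibition above a set limit, 3 SD over mean compound inhibition, cut at about 8.4% in these data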;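 note: inhibition rescues growth on 5-FOA so higher OD means more RAM inhibition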
Yeast life ext: compounds extending yeast replicative lifespan, primary screen, S. cerevisiae, OD615. S. cerevisiae growth with nicotinamide; deaD strain in restrictive glucose medium. inhibition of the nicotinamide effect, % at 10 µM. 130,000 compounds, 0.68% hits;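 active = inhibition above a set limit, placed 3 SD over the median of all compounds, cut at about 26% in these data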
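System: DeaD-strain S. cerevisiae / Buffer or medium: CSMM-D, restrictive glucose (dextrose) synthetic minimal medium / Probe or stimulus: nicotinamide, 1.5 mM, co-present with compound / Compound: one concentration, 10 µM, DMSO 0.25% / Incubation: 48 h compound exposure at 30 °C, humidified / Technique: optical density (absorbance) at 615 nm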
Of the large screens only hits and unclear results are named; the others gave an inactive call; [ ] = dose if it differs, or a comment.

CCOC(=O)c1cc(-c2ccc(N)cc2)sc1N	none (no result: Phagocytosis inh)
Nc1nc(SCC(=O)Nc2ccc3c(c2)CCC3)n[nH]1	none
O=C(/C=C/c1ccccc1)Nc1ncn[nH]1	Yeast life ext 36
CC(C)(C)c1ccc(C(=O)N/C(=C/c2cccs2)C(=O)NCc2ccco2)cc1	none
Nc1cccc(Nc2nc(OC(C(F)(F)F)C(F)(F)F)nc(OC(C(F)(F)F)C(F)(F)F)n2)c1	Measles CPE 42 (no result: Phagocytosis inh)
Cn1c(=O)n(-c2ccccc2)c(=O)c2c3c(sc21)COC(C)(C)C3	Measles CPE 18
Cc1ccc(S(=O)(=O)N(C(=O)c2ccncc2)c2ccc(OC(=O)c3ccncc3)c3ccccc23)c(C)c1	Yeast life ext 37
CC(Oc1ccc(Cl)cc1)c1ccnn1S(=O)(=O)c1ccc(Cl)cc1 (stereo not given)	none
COc1ccc(N(CC(=O)NC2CCCC2)C(=O)Cn2nnc(-c3ccc(F)cc3)n2)cc1OC	RAM inhibit 9.3
O=C(COC(=O)c1ccco1)NCc1ccco1	none
NC(=O)CC[C@@H]1NC(=O)[C@H](CO)NC(=O)c2cc([N+](=O)[O-])cc(I)c2NCC[C@@H](C(N)=O)NC(=O)[C@H](Cc2ccc(O)cc2)NC1=O	none (no result: Phagocytosis inh)
O=C(Cn1c(-c2cscn2)nc2ccccc21)Nc1cc(F)ccc1F	none (no result: Phagocytosis inh)
CCN(Cc1ccccc1)Cc1nnnn1Cc1ccccc1	none (no result: Phagocytosis inh, Yeast growth inh, Measles CPE, Yeast life ext)
COc1ccc(CC(=O)Nc2nc(-c3cccnc3)cs2)cc1	Measles CPE 35
O=C(O)C1=C(C(=O)Nc2cccc(C(F)(F)F)c2)CCCC1	none (no result: Phagocytosis inh, Yeast growth inh, Measles CPE, Yeast life ext)
C[C@H](NC(=O)c1nc[nH]c1C(=O)NCCCCCNC(=O)OC(C)(C)C)C(=O)OCc1ccccc1	none (no result: Phagocytosis inh, Yeast growth inh, Measles CPE, Yeast life ext)
CCCC(=O)NC(=S)Nc1cccc(Cl)c1N1CCCCC1	RAM inhibit 8.7
COc1ccc(-c2cc(C(F)(F)F)nc(SCC(=O)Nc3cc(C)on3)n2)cc1OC	RAM inhibit 8.7
C=CCn1c(SCC(=O)Nc2cc(C)on2)nc2sc3c(c2c1=O)CCCC3	none
Cc1ccc(SCc2c(C#N)c3ccccc3n2C)cc1	RAM inhibit 8.7 (no result: Phagocytosis inh, Yeast life ext)
O=C1CCC(/C=C/c2ccccc2)=NN1Cc1ccccc1	none (no result: Phagocytosis inh, Yeast growth inh, Measles CPE, Yeast life ext)
CC1(C)Cc2c(sc3nnn(Cc4ccc(Cl)cc4)c(=O)c23)CO1	Phagocytosis inh 38[artifact]
Cc1cc(NN)nc2ccc(Cl)cc12	none (no result: Phagocytosis inh, Yeast growth inh, Measles CPE, Yeast life ext)
O=C(NCCCNCc1ccccc1)c1ccncc1	Measles CPE 40
COc1ccccc1Nc1nc(N)nc(CSC(=S)N2CC(C)CC(C)C2)n1 (stereo not given)	none (no result: Phagocytosis inh)
CCOC(=O)c1ccc(S(=O)(=O)Nc2cc(C(C)(C)C)no2)cc1	Measles CPE 40
CCn1c(SCC(=O)NNC(=O)c2ccc(C)cc2)nnc1-c1ccco1	none (no result: Phagocytosis inh, Yeast growth inh, Measles CPE, Yeast life ext)
OCCSc1nc2ccccc2n1CCOc1ccccc1	none
COc1ccccc1NC(=S)NCCSc1ccc(Cl)cc1	none (no result: Measles CPE)
Cc1c(NC(=O)COC(=O)c2cc(-c3ccc(-c4ccccc4)cc3)nc3ccccc23)c(=O)n(-c2ccccc2)n1C	Measles CPE 38
Nc1sc(-c2ccccc2)cc1C(=O)O	Yeast life ext 84
CCOc1ccc(Br)cc1S(=O)(=O)Nc1ccc(N2CCOCC2)cc1	Measles CPE 77
COc1ccc(CCNc2ccc(S(=O)(=O)N3CCCC3)cc2[N+](=O)[O-])cc1	RAM inhibit 11
CC(C)NS(=O)(=O)c1cc(C(=O)O)ccc1Cl	Yeast life ext 27
Cc1ccc(S(=O)(=O)Cc2ccc(C(=O)OCc3ccccc3)cc2)cc1	Measles CPE 18
Cc1cc(C)cc(-c2nnc(SCC(=O)c3ccc4c(c3)OCCO4)o2)c1	none (no result: Phagocytosis inh, Yeast life ext)
Cc1cc(C)n2nc(-c3ccc(F)cc3)nc2n1	Measles CPE 23
N/C(Cc1ccccc1)=N\OC(=O)c1cccc2ccccc12	Yeast growth inh 84
Cc1nc2ncnn2c(C)c1Cc1cccc(C(F)(F)F)c1	none (no result: Phagocytosis inh, Yeast growth inh, Measles CPE, Yeast life ext)
O=C(NCc1ccco1)/C(=C\c1cccs1)NC(=O)c1ccco1	none (no result: Phagocytosis inh, Yeast growth inh, Measles CPE, Yeast life ext)
CC(=O)Oc1oc(-c2ccccc2)nc1C=Nc1ccccc1	Yeast life ext 46
Oc1cccc2ccc(Nc3ccccn3)nc12	Yeast growth inh 97
CCOC(=O)/C(=C/c1ccc(OC(=O)c2ccncc2)cc1)C(C)=O	none (no result: Phagocytosis inh, Yeast growth inh, Measles CPE, Yeast life ext)
CCOc1ccc(NS(=O)(=O)c2ccc3[nH]cc(C(=O)NCC4CCCO4)c(=O)c3c2)cc1 (stereo not given)	RAM inhibit 9.3 (no result: Phagocytosis inh)
COc1ccc(/C=C/C(=O)Nc2nc(C)c(C(=O)N(C)C)s2)cc1OC	none
O=c1[nH]c(SCc2nc3ccccc3c(=O)n2-c2ccccc2)nc2ccccc12	none (no result: Phagocytosis inh)
O=C(CSc1nnc(-c2ccccc2)o1)c1ccc2c(c1)OCCO2	RAM inhibit 8.4
Clc1cccc(OCCN2CCN(CCOc3cccc(Cl)c3)CC2)c1	none
O=C(Oc1ccc(=O)n(-c2ccccc2)n1)c1ccc(Cl)cc1	Yeast life ext 51 (no result: Phagocytosis inh)
COc1ccc(C2CC(c3ccccc3)=NN2C(=O)COC(=O)c2nc3nc(C)cc(C)n3n2)cc1 (stereo not given)	none (no result: Phagocytosis inh, Yeast growth inh, Measles CPE, Yeast life ext)
O=C(/C=N\O)NCCCNCc1ccccc1	Yeast life ext 50
O=c1cc2c(nn1Cc1ccccc1Cl)-c1ccccc1CC2	none
O=C(NCCCN1CCCC1=O)c1ccc2c(c1)ncn2C1CCCCC1	Measles CPE 41.3 (no result: Phagocytosis inh)
CN(C)CCNC(C(=O)Nc1cccc(C(F)(F)F)c1)c1ccccc1 (stereo not given)	none (no result: Phagocytosis inh, Yeast growth inh, Measles CPE, Yeast life ext)
CCN1C(=O)/C(=C\c2nc3ccccc3c(=O)n2-c2ccccc2)c2ccccc21	RAM inhibit 9.6
c1ccc(-c2nc(N3CCN(c4ccccc4)CC3)nc(-n3ccnc3)n2)cc1	Measles CPE 38
COC(=O)c1nn(-c2ccccc2)nc1-c1nn(-c2ccccc2)nc1C(=O)OC	none
Cc1ccc2[nH]c3c(c2c1)CCC3=O	none
O=C(Cn1c(-c2cscn2)nc2ccccc21)Nc1ccc2ccccc2c1	RAM inhibit 11 (no result: Phagocytosis inh)
O=c1nc(Nc2ccc(OCc3ccccc3)cc2)sc2ncccc12	RAM inhibit 9.3 (no result: Phagocytosis inh, Yeast growth inh, Measles CPE, Yeast life ext)
CCC(Oc1ccccc1)C(=O)Nc1cc(C)on1 (stereo not given)	none
C/C(=N\NC(=O)c1cccc(Cl)c1)C1C(=O)c2ccccc2C1=O	Yeast life ext 43
C=CCn1c(C)cc(C(=O)COC(=O)/C=C/c2ccc(OC)cc2)c1C	none (no result: Phagocytosis inh, Yeast growth inh, Measles CPE, Yeast life ext)
